Data: ChEMBL document CHEMBL1800059, “Spiroindane based amides as potent and selective MC4R agonists for the treatment of obesity” (Bioorg Med Chem Lett, 2010)

Legend:
[1] = Agonist activity at human MC1bR expressed in CHO cells assessed as increase of alpha-MSH-stimulated cAMP release pretreated for 10 mins before alpha-MSH challenge measured after 40 mins relative to alpha-MSH; format: functional
Summary of the method: (§1)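 Each value is the mean of at least three repeat measurements. Functional read-outs give EC50 with % maximal activation.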

Melanocortin receptor 4 [2] = target: T1, Melanocortin receptor 4 (Homo sapiens, UniProt P32245); assay: Agonist activity at human MC4R expressed in CHO cells assessed as increase of alpha-MSH-stimulated cAMP release pretreated for 10 mins before alpha-MSH challenge measured after 40 mins; format: functional, cell-based; summary of the method: as §1
T1 sequence (P32245 whole entry): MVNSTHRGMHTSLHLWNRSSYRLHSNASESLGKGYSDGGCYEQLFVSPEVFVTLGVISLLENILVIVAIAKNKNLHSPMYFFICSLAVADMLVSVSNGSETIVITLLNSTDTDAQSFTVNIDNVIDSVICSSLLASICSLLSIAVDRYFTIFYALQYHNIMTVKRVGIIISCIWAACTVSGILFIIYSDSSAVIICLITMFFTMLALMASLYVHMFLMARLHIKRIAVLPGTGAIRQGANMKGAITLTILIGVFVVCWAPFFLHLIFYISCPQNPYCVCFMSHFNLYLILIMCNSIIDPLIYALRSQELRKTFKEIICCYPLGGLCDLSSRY

[3] = Agonist activity at human MC1bR expressed in CHO cells assessed as increase of alpha-MSH-stimulated cAMP release pretreated for 10 mins before alpha-MSH challenge measured after 40 mins; format: functional, cell-based; summary of the method: as §1
Melanocortin receptor 4 [4] = target: T1, Melanocortin receptor 4; assay: Displacement of [125I]-NDP-R-MSH from human MC4R expressed in CHO cells after 1.5 hrs by scintillation counting; format: cell-based; summary of the method: as §1
Melanocortin receptor 4 [5] = target: T1, Melanocortin receptor 4; assay: Agonist activity at human MC4R expressed in CHO cells assessed as increase of alpha-MSH-stimulated cAMP release pretreated for 10 mins before alpha-MSH challenge measured after 40 mins relative to alpha-MSH; format: functional, cell-based; summary of the method: as §1
[6] = Volume of distribution at steady state in Sprague-Dawley rat at 1 mg/kg, iv and 4 mg/kg, po; format: ADME, organism-based; conditions: in vivo, read-out: Vdss
Rattus norvegicus = assay: Dose-normalized AUC in Sprague-Dawley rat at 1 mg/kg, iv and 4 mg/kg, po; format: ADME, organism-based; conditions: in vivo
[7] = Oral bioavailability in Sprague-Dawley rat at 4 mg/kg; format: ADME, organism-based; conditions: in vivo
[8] = Half life in Sprague-Dawley rat at 1 mg/kg, iv and 4 mg/kg, po; format: ADME, organism-based; conditions: in vivo
[9] = Clearance in Sprague-Dawley rat at 1 mg/kg, iv and 4 mg/kg, po; format: ADME, organism-based; conditions: in vivo

SMILES	Activity [1]	EC50 (Melanocortin receptor 4 [2])	EC50 [3]	IC50 (Melanocortin receptor 4 [4])	Activity (Melanocortin receptor 4 [5])	Vd [6]	AUC/dose (Rattus norvegicus)	bioavailability [7]	half-life [8]	clearance [9]
CCN(C)C(=O)C(C)(C)[C@H]1CC2(CCN(C(=O)[C@@H]3CN(C(C)(C)C)C[C@H]3c3ccc(F)cc3F)CC2)c2cc(Cl)c(C)cc21	69%	1.6 nM	355 nM	2.1 nM	103%	–	–	–	–	–
Cc1cc2c(cc1Cl)C1(CCN(C(=O)[C@@H]3CN(C(C)(C)C)C[C@H]3c3ccc(F)cc3F)CC1)C[C@@H]2C(C)(C)C(=O)N1CC[C@H](F)C1	68%	0.98 nM	203 nM	1.4 nM	106%	–	–	–	–	–
Cc1cc2c(cc1Cl)C1(CCN(C(=O)[C@@H]3CN(C(C)(C)C)C[C@H]3c3ccc(F)cc3F)CC1)C[C@@H]2C(C)(C)C(=O)NC(C)(C)CO	53%	1.9 nM	218 nM	3.9 nM	89%	–	–	–	–	–
Cc1cc2c(cc1Cl)C1(CCN(C(=O)[C@@H]3CN(C(C)(C)C)C[C@H]3c3ccc(F)cc3F)CC1)C[C@@H]2C(C)(C)C(=O)N1CC(F)(F)C1	46%	4.3 nM	430 nM	1.8 nM	78%	8.88 L/kg	0.35 µM·h/mg/kg	29%	7.3 h	21.8 mL/min/kg
Cc1cc2c(cc1Cl)C1(CCN(C(=O)[C@@H]3CN(C(C)(C)C)C[C@H]3c3ccc(F)cc3F)CC1)C[C@@H]2C(C)(C)C(=O)NCCO	56%	1.3 nM	83 nM	2.6 nM	100%	–	–	–	–	–
Cc1cc2c(cc1Cl)C1(CCN(C(=O)[C@@H]3CN(C(C)(C)C)C[C@H]3c3ccc(F)cc3F)CC1)C[C@@H]2C(C)(C)C(=O)N1CCOCC1	66%	0.38 nM	84 nM	0.85 nM	94%	–	–	–	–	–
CCNC(=O)C(C)(C)[C@H]1CC2(CCN(C(=O)[C@@H]3CN(C(C)(C)C)C[C@H]3c3ccc(F)cc3F)CC2)c2cc(Cl)c(C)cc21	50%	1.4 nM	295 nM	3.1 nM	100%	–	–	–	–	–
CCN(CC)C(=O)C(C)(C)[C@H]1CC2(CCN(C(=O)[C@@H]3CN(C(C)(C)C)C[C@H]3c3ccc(F)cc3F)CC2)c2cc(Cl)c(C)cc21	67%	1.7 nM	168 nM	2.6 nM	81%	–	–	–	–	–
Cc1cc2c(cc1Cl)C1(CCN(C(=O)[C@@H]3CN(C(C)(C)C)C[C@H]3c3ccc(F)cc3F)CC1)C[C@@H]2C(C)(C)C(=O)N1CCC1	72%	0.59 nM	238 nM	1.1 nM	88%	–	–	–	–	–
CC(=O)NC(C)(C)[C@H]1CC2(CCN(C(=O)[C@@H]3CN(C(C)(C)C)C[C@H]3c3ccc(F)cc3F)CC2)c2cc(Cl)c(C)cc21	43%	3.3 nM	260 nM	4.5 nM	90%	–	–	–	–	–
CCNC(=O)C(C)(C)[C@@H]1CC2(CCN(C(=O)[C@@H]3CN(C(C)(C)C)C[C@H]3c3ccc(F)cc3F)CC2)c2cc(Cl)c(C)cc21	26%	32 nM	1420 nM	53 nM	96%	–	–	–	–	–
Cc1cc2c(cc1Cl)C1(CCN(C(=O)[C@@H]3CN(C(C)(C)C)C[C@H]3c3ccc(F)cc3F)CC1)C[C@@H]2C(C)(C)C(=O)NCc1ccccc1	29%	42 nM	935 nM	12 nM	79%	–	–	–	–	–
Cc1cc2c(cc1Cl)C1(CCN(C(=O)[C@@H]3CN(C(C)(C)C)C[C@H]3c3ccc(F)cc3F)CC1)C[C@@H]2C(C)(C)C(=O)N1CCCC1	60%	1 nM	223 nM	1.8 nM	73%	–	–	–	–	–
Cc1cc2c(cc1Cl)C1(CCN(C(=O)[C@@H]3CN(C(C)(C)C)C[C@H]3c3ccc(F)cc3F)CC1)C[C@@H]2C(C)(C)C(=O)NC1CC1	50%	0.8 nM	243 nM	2.2 nM	95%	–	–	–	–	–
Cc1cc2c(cc1Cl)C1(CCN(C(=O)[C@@H]3CN(C(C)(C)C)C[C@H]3c3ccc(F)cc3F)CC1)C[C@@H]2C(C)(C)C(=O)NCC(C)C	45%	27 nM	2050 nM	6.6 nM	92%	–	–	–	–	–
Cc1cc2c(cc1Cl)C1(CCN(C(=O)[C@@H]3CN(C(C)(C)C)C[C@H]3c3ccc(F)cc3F)CC1)C[C@@H]2C(C)(C)C(=O)NC1CCOCC1	74%	2.3 nM	260 nM	2.5 nM	92%	–	–	–	–	–
Cc1cc2c(cc1Cl)C1(CCN(C(=O)[C@@H]3CN(C(C)(C)C)C[C@H]3c3ccc(F)cc3F)CC1)C[C@@H]2C(C)(C)C(=O)NCCF	48%	1.1 nM	260 nM	2.6 nM	84%	–	–	–	–	–

SMILES	Activity [1]	EC50 (Melanocortin receptor 4 [2])	EC50 [3]	IC50 (Melanocortin receptor 4 [4])	Activity (Melanocortin receptor 4 [5])	Vd [6]	AUC/dose (Rattus norvegicus)	bioavailability [7]	half-life [8]	clearance [9]
Cc1cc2c(cc1Cl)C1(CCN(C(=O)[C@@H]3CN(C(C)(C)C)C[C@H]3c3ccc(F)cc3F)CC1)C[C@@H]2C(C)(C)C(=O)N1CC[C@H](O)C1	93%	0.37 nM	29 nM	0.89 nM	88%	–	–	–	–	–
Cc1cc2c(cc1Cl)C1(CCN(C(=O)[C@@H]3CN(C(C)(C)C)C[C@H]3c3ccc(F)cc3F)CC1)C[C@@H]2C(C)(C)C(=O)NC(C)C	45%	2.9 nM	435 nM	5.9 nM	92%	–	–	–	–	–
Cc1cc2c(cc1Cl)C1(CCN(C(=O)[C@@H]3CN(C(C)(C)C)C[C@H]3c3ccc(F)cc3F)CC1)C[C@H]2C(C)(C)C(=O)NCC(F)(F)F	5%	307 nM	–	93 nM	78%	–	–	–	–	–
Cc1cc2c(cc1Cl)C1(CCN(C(=O)[C@@H]3CN(C(C)(C)C)C[C@H]3c3ccc(F)cc3F)CC1)C[C@@H]2C(C)(C)C(=O)N1CC[C@@H](F)C1	69%	1.1 nM	122 nM	1.6 nM	87%	–	–	–	–	–
Cc1cc2c(cc1Cl)C1(CCN(C(=O)[C@@H]3CN(C(C)(C)C)C[C@H]3c3ccc(F)cc3F)CC1)C[C@@H]2C(C)(C)C(=O)NC(C)(C)C	47%	9.9 nM	1030 nM	12 nM	76%	–	–	–	–	–
Cc1cc2c(cc1Cl)C1(CCN(C(=O)[C@@H]3CN(C(C)(C)C)C[C@H]3c3ccc(F)cc3F)CC1)C[C@@H]2C(C)(C)C(=O)N1CC[C@@H](O)C1	71%	0.25 nM	33 nM	0.53 nM	98%	–	–	–	–	–
Cc1cc2c(cc1Cl)C1(CCN(C(=O)[C@@H]3CN(C(C)(C)C)C[C@H]3c3ccc(F)cc3F)CC1)C[C@H]2C(C)(C)C(=O)NC1CC1	20%	28 nM	1120 nM	55 nM	95%	–	–	–	–	–
CNC(=O)C(C)(C)[C@@H]1CC2(CCN(C(=O)[C@@H]3CN(C(C)(C)C)C[C@H]3c3ccc(F)cc3F)CC2)c2cc(Cl)c(C)cc21	38%	12 nM	1380 nM	47 nM	86%	–	–	–	–	–
CO[C@H]1CCN(C(=O)C(C)(C)[C@H]2CC3(CCN(C(=O)[C@@H]4CN(C(C)(C)C)C[C@H]4c4ccc(F)cc4F)CC3)c3cc(Cl)c(C)cc32)C1	71%	1.2 nM	102 nM	2.3 nM	112%	–	–	–	–	–
Cc1cc2c(cc1Cl)C1(CCN(C(=O)[C@@H]3CN(C(C)(C)C)C[C@H]3c3ccc(F)cc3F)CC1)C[C@@H]2C(C)(C)C(=O)N1C[C@@H]2C[C@H]1CO2	72%	0.76 nM	69 nM	1.6 nM	96%	–	–	–	–	–
Cc1cc2c(cc1Cl)C1(CCN(C(=O)[C@@H]3CN(C(C)(C)C)C[C@H]3c3ccc(F)cc3F)CC1)C[C@H]2C(C)(C)C(=O)N(C)C	17%	53 nM	5000 nM	59 nM	80%	–	–	–	–	–
Cc1cc2c(cc1Cl)C1(CCN(C(=O)[C@@H]3CN(C(C)(C)C)C[C@H]3c3ccc(F)cc3F)CC1)C[C@@H]2C(C)(C)C(=O)N1CCC(F)(F)C1	54%	3.8 nM	285 nM	2 nM	96%	–	–	–	–	–
CO[C@@H]1CCN(C(=O)C(C)(C)[C@H]2CC3(CCN(C(=O)[C@@H]4CN(C(C)(C)C)C[C@H]4c4ccc(F)cc4F)CC3)c3cc(Cl)c(C)cc32)C1	67%	0.69 nM	103 nM	1.4 nM	111%	–	–	–	–	–
CNC(=O)C(C)(C)[C@H]1CC2(CCN(C(=O)[C@@H]3CN(C(C)(C)C)C[C@H]3c3ccc(F)cc3F)CC2)c2cc(Cl)c(C)cc21	60%	0.91 nM	323 nM	2.6 nM	94%	–	–	–	–	–
CC(=O)N(C)C(C)(C)[C@H]1CC2(CCN(C(=O)[C@@H]3CN(C(C)(C)C)C[C@H]3c3ccc(F)cc3F)CC2)c2cc(Cl)c(C)cc21	41%	4.3 nM	270 nM	2.5 nM	83%	–	–	–	–	–
Cc1cc2c(cc1Cl)C1(CCN(C(=O)[C@@H]3CN(C(C)(C)C)C[C@H]3c3ccc(F)cc3F)CC1)C[C@@H]2C(C)(C)C(=O)NCC(F)(F)F	30%	4.2 nM	838 nM	5.4 nM	89%	–	–	–	–	–
